# High-throughput results from PubChem BioAssay.
# Rows were chosen to be rich in hits. Some 4.5% of all compounds tested hit in one or more screens of this group.
# TAAR1 antagonist: human TAAR1 antagonists, primary screen, Fluo-8 calcium fluorescence, CHO RD-HGA16 cells. antagonist. inhibition, % at 3 µM. 360,000 tested, 1.5% active. AID 624466, 2012;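 active means inhibition above a per-plate cutoff, the mean inhibition of test compounds on that plate plus 3 SD, cut at about 49% in these data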;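 further: 0% = DMSO plus EC80 beta-PEA response and 100% = DMSO alone without agonist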
#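 Material: CHO RD-HGA16 cells bearing hTAAR1; compound dosing: one-point dosing, 3 µM nominal final; schedule: dye loading 75 min at 37 °C, then 30 min room temperature; measured by: calcium fluorescence with Fluo-8; control set: vehicle and agonist controls; replication: n of 1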
# CHO parental Ca: ATP-evoked calcium signal inhibitors, parental CHO, primary screen, counter-screen for OX1R antagonist project, cell-based, fluorescence, Fluo-8 calcium dye. parental CHO-K1, ATP-induced calcium, Fluo-8 fluorescence. inhibition, % at 5.6 µM. 330,000 tested, 0.63% active;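 active means inhibition above that plate's mean sample inhibition plus 3 SD, cut at about 26% in these data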;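 further: 0% = ATP-challenged DMSO wells and 100% = DMSO wells without ATP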
#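 Assay system: parental CHO cells; Read-out basis: percent inhibition of ATP-evoked calcium rise, normalized to controls; Benchmarks: ATP and no-ATP DMSO wells; Compound dosing: single nominal dose of 5.6 µM per compound; Signal: Fluo-8 calcium dye fluorescence; Also added: ATP as calcium-mobilizing challenge; Repeats: singlicate.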
# OX1R antag-1: antagonists of human orexin 1 receptor (OX1R); Orexin/Hypocretin receptor type 1 (Homo sapiens), O43613; OX1R-expressing cells, FRET antagonist read-out; inhibition, % at 6.6 µM; 330,000 tested, 1.8% active; AID 485270, 2010; in the data active means inhibition mostly above about 38%, no sharp cut-off; inactive means mostly below about 40%;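 further: 0% = agonist challenge alone and 100% = reference antagonist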
# Target sequence (O43613 whole entry, looked up): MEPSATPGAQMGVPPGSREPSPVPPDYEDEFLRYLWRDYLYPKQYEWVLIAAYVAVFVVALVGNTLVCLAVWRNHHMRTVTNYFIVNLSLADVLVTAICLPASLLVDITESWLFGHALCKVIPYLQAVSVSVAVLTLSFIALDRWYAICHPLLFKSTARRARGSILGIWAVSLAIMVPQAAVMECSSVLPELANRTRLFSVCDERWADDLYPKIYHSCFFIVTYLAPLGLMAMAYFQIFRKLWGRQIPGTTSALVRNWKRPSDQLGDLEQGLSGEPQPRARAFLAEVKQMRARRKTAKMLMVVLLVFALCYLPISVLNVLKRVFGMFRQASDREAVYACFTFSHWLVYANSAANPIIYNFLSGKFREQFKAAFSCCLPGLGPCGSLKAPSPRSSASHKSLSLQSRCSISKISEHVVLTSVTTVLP
# GPR7 antagonist: GPR7 receptor antagonists, primary screen, cell-based, fluorescence, single concentration | Neuropeptides B/W receptor type 1 (Homo sapiens), P48145 | GPR7-expressing cells, fluorescence antagonist assay | inhibition, % at 4.4 µM | 290,000 tested, 1.1% active | AID 1861, 2009; in the data active means inhibition above about 16%, passing the limit was not always enough;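 further: cells stimulated with the agonist NPW; 0% = agonist with vehicle and 100% = vehicle without agonist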
# TAAR1 agonist: human TAAR1 agonists, primary screen, Fluo-8 calcium fluorescence, CHO RD-HGA16 cells; Trace amine-associated receptor 1 (Homo sapiens), Q96RJ0; 360,000 tested, 0.99% active; activation, % at 3 µM; vehicle wells 0%, saturating PEA agonist 100%; AID 624467, 2012;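 active means activation above the mean activation of all test compounds in the run plus 3 SD, cut at about 38% in these data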
#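 System: CHO RD-HGA16 cells carrying human TAAR1 plus Gα16; Incubation: 17-24 h seeding, 75 min 37 °C dye, 30 min RT; Measured by: Fluo-8 fluorescence, 5 s baseline then 140 s kinetic read; Control set: DMSO and PEA EC100; Replication: single well for each compound.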
# OX1R antag-2: OX1R (HCRTR1) antagonists, primary screen, fluorescence, CHO/OX1R cells, Fluo-8 calcium, orexin A; 330,000 tested, 0.43% active; Fluo-8 calcium fluorescence; inhibition, % at 5 µM; AID 434989, 2010;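 active means inhibition above its plate's threshold, mean inhibition of all tested compounds on the plate plus 3 SD, cut at about 37% in these data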;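 further: 0% = orexin A challenge wells and 100% = SB-334867-A antagonist wells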
# GPR7 antag cf: GPR7 receptor antagonists, confirmation, cell-based, fluorescence, single concentration. 2,400 tested, 52% active. AID 1952, 2009. shares compounds with GPR7 antagonist. inhibition, % at 4.4 µM. GPR7-expressing cells, calcium fluorescence antagonist mode; in the data active means inhibition above about 24%;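 further: stimulated with the GPR7 agonist NPW; 0% = agonist plus vehicle and 100% = vehicle alone without agonist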
# MCHR1 antagonist: MCHR1 antagonists in cells, counter-screen for GPR7 antagonist project, cell-based, fluorescence, human; 2,400 tested, 62% active; AID 2148, 2009; MCHR1-expressing cells, fluorescence antagonist assay; inhibition, % at 4.4 µM; shares compounds with GPR7 antagonist; in the data active means inhibition above about 22%;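 further: 0% = vehicle with agonist and 100% = vehicle without agonist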
# Starred values were filed as active, the others as inactive; nt = not tested or not shown; ! = repeats disagree.
SMILES,TAAR1 antagonist,CHO parental Ca,OX1R antag-1,GPR7 antagonist,TAAR1 agonist,OX1R antag-2,GPR7 antag cf,MCHR1 antagonist
CCCc1nc2ccccc2c(=O)n1CC(=O)c1ccc(F)cc1,-20,-18,14,-2,-3,-35,nt,nt
O=C(CN1C(=O)NC2(CCCCCC2)C1=O)Nc1ccc(OC(F)(F)F)cc1,-15,nt,nt,nt,-2,nt,nt,nt
C/C(=N/NC(=O)c1cccs1)c1cccc(NC(=O)C2CC2)c1,-2,-1,29,36*,1,-18,-5,8
CC(=O)Nc1ccc(NC(=O)c2ccc(S(=O)(=O)N(C)c3ccccc3)cc2)cc1,23,-13,6,nt,5,0,nt,nt
CCCCCCCN1C(Nc2ccccc2)=NC[C@@H]1Cc1ccccc1,9,-22,13,50*,31,-28,48*,48*
CC(=O)Nc1ccc(NC(=O)COC(=O)c2cc([N+](=O)[O-])ccc2N2CCOCC2)cc1,-15,-5,25,-16,1,0,nt,nt
COc1ccc(C2C(O)C(c3c[nH]c4ccccc34)=NN2C(=O)CCl)cc1 (configuration not stated),15,-6,14,22*,3,-2,39*,47*
Cc1cccc(C(c2c(C)nn(-c3ccccc3)c2N)c2c(C)nn(-c3ccccc3)c2N)c1,-3,-6,13,21*,8,-13,21,12
CCCS(=O)(=O)NC(=O)C1(C)CCN(C(=O)COc2ccccc2)C1 (configuration not stated),0,nt,nt,nt,2,nt,nt,nt
CC1=C(C(=O)N2CCCCCC2)CC(CC(=O)NCCN2CCOCC2)C(=O)N1CCC1=CCCCC1 (configuration not stated),-4,nt,nt,nt,3,nt,nt,nt
CC1CCN(S(=O)(=O)c2ccc(NC(=O)CNC3CCCCC3)cc2)CC1,-11,-11,4,-1,14,-12,nt,nt
NCC(c1ccc(Cl)cc1Cl)c1c[nH]c2ccccc12 (configuration not stated),46,9,-7,51*,45*,-5,61*,69*
O=C1c2cc([N+](=O)[O-])ccc2-c2cc(Br)c(N=C(NO)C(F)(F)F)cc21,-24,nt,nt,nt,0,nt,nt,nt
Cc1nn(-c2ccccc2)c(Cl)c1CN(C(=O)CCl)c1ccc(Cl)cc1,60*,32,1,95*,-2,16,99*,100*
O=C1/C(=C\c2cccc(O)c2)SC(=S)N1Cc1ccccc1,-10,10,8,-13,0,-20,nt,nt
Cc1ccc(-n2c(SCC(=O)N3CC(=O)Nc4ccccc43)nc3ccccc3c2=O)cc1,25,-15,22,27*,15,-23,6,-10
O=S(=O)(Nc1cccc(-c2cn3c(n2)SCC3)c1)c1ccc(F)cc1F,-1,-1,20,25*,1,-1,7,0
CCOc1ccc(Oc2c(/C=N/NC(=O)COc3ccccc3OC)c(C)nn2-c2ccccc2)cc1,18,-13,9,35*,1,-36,33*,47*
COc1cccc(NC(=O)CN(C)C(=O)c2cccc(S(=O)(=O)N3CCN(c4ccccc4)CC3)c2)c1,-3,14,12,24*,6,-2,16,39*
C/C=C(/C)C(=O)OC(C)(C)[C@@H]1Cc2c(ccc3ccc(=O)oc23)O1,10,-17,36,-10,7,-27,nt,nt
Clc1ccc(C(c2nnnn2CCc2ccccc2)N2CCSCC2)cc1 (configuration not stated),1,-7,40,28*,7,1,31*,41*
Cc1cc(Cl)c(S(=O)(=O)N2CCCCCC2)cc1OCC(=O)NC1CCCCC1,5,78*,13,32*,10,14,61*,58*
Oc1ccccc1Nc1nc(NCC2CCCO2)c2ccccc2n1 (configuration not stated),7,-14,21,-7,11,-31,nt,nt
O=C(COC(=O)c1cc(Cl)ccc1O)NCCNC(=O)COC(=O)c1cc(Cl)ccc1O,7,18,25,-3,3,1,nt,nt
COc1ccccc1NC(=O)COC(=O)/C=C/c1ccc2c(c1)OCO2,-3,-1,20,33*,0,-17,21,16
SMILES,TAAR1 antagonist,CHO parental Ca,OX1R antag-1,GPR7 antagonist,TAAR1 agonist,OX1R antag-2,GPR7 antag cf,MCHR1 antagonist
CCOC(=O)c1ccc(NS(=O)(=O)c2c(N)[nH]c(=O)[nH]c2=O)cc1,12,-4,11,nt,7,-4,nt,nt
COc1cccc(-c2cnc3c(NC(C)=O)cc(-c4ccc(S(C)(=O)=O)cc4)cn23)c1,-32,nt,nt,nt,2,nt,nt,nt
COc1ccc(-c2ccc(=O)n(Cc3ccc([N+](=O)[O-])cc3)n2)cc1,-8,17,21,36*,4,24,52*,83*
COCCn1c(SCC(=O)NCC2CCCO2)nc2c([nH]c3ccccc32)c1=O (configuration not stated),5,-6,20,-6,1,-27,nt,nt
CC(C)(C)c1ccc(C(=O)N2[C@H](COCc3ccccc3)C=CS2(=O)=O)cc1,-14,nt,nt,nt,5,nt,nt,nt
CCOC1=C2CN(S(=O)(=O)c3ccc(C)cc3)[C@H](c3ccccc3)C[C@@H]2N(S(=O)(=O)c2ccc(C)cc2)[C@H](c2cccs2)C1,-12,nt,nt,nt,1,nt,nt,nt
Cn1cnc([N+](=O)[O-])c1Sc1ccc(C(C)(C)C)cc1,28,-2,-2,27*,42*,-1,38*,26*
CCOC(=O)C(C)Sc1ncnc2c1nnn2-c1ccc(F)cc1 (configuration not stated),18,-6,9,44*,16,-21,38*,44*
COc1ccc(C(=O)/C=C/c2ccc(N(C)C)cc2)c(OC)c1,52*,59*,83*,32*,73*,112*,58*,81*
CC(NCCCOc1cccc2ccccc12)c1ccccc1 (configuration not stated),36,6,-14,25*,45*,-17,57*,50*
C[C@@H]1CN([C@H](C)CO)C(=O)CCCn2cc(nn2)CO[C@H]1CN(C)C(=O)Nc1cccc(C(F)(F)F)c1,8,nt,nt,nt,3,nt,nt,nt
CS(=O)(=O)c1ccc(C(=O)OCc2nnc(-c3ccc(Cl)cc3)o2)cc1[N+](=O)[O-],nt,13,31,35*,nt,4,88*,78*
COc1cc(NC(=O)CNc2cccc(S(=O)(=O)N3CCCC3)c2)cc(OC)c1,-11,13,48,31*,2,4,4,19
